Laboratory results from ChEMBL document CHEMBL4376860, “Discovery of Novel Dual Poly(ADP-ribose)polymerase and Phosphoinositide 3-Kinase Inhibitors as a Promising Strategy for Cancer Therapy” (J Med Chem, 2020).
Active and inactive are the calls of the source. No cut-off for these calls is given here.

Legend:
[1] = target: Poly [ADP-ribose] polymerase 1 (Homo sapiens, UniProt P09874); assay: Inhibition of recombinant human PARP1 using histone as substrate after 1 hr in presence of biotinylated NAD+ by ELISA
[2] = target: Phosphatidylinositol 4,5-bisphosphate 3-kinase catalytic subunit alpha isoform (Homo sapiens, UniProt P42336); assay: Inhibition of PI3Kalpha (unknown origin) using PIP2 as substrate measured after 1 hr by ADP-glo plus luminescence assay
[3] = system: MDA-MB-468; assay: Induction of apoptosis in human MDA-MB-468 cells assessed as increase in cleaved PARP level at 1 uM […] by Western blot analysis; type: functional, cell-based
[4] = system: Mus musculus; assay: In vivo inhibition of PI3K in BALB/c mouse xenografted with human MDA-MB-468 cells assessed as reduction in pS6 phosphorylation at S240 residue at 50 mg/kg, ip administered every 2 days for 34 days measured post-last dose by Western blot analysis; type: functional, organism-based
[5] = system: Mus musculus; assay: In vivo activation of ERK in BALB/c mouse xenografted with human MDA-MB-468 cells assessed as increase in ERK autophosphorylation at T202 residue at 50 mg/kg, ip administered every 2 days for 34 days measured post-last dose by Western blot analysis; type: functional, organism-based
[6] = system: Mus musculus; assay: In vivo inhibition of PI3K in BALB/c mouse xenografted with human MDA-MB-468 cells assessed as reduction in BRCA1 expression at 50 mg/kg, ip administered every 2 days for 34 days measured post-last dose by Western blot analysis; type: functional, organism-based
[7] = target: Poly [ADP-ribose] polymerase 2 (Homo sapiens, UniProt Q9UGN5); assay: Inhibition of recombinant human PARP2 using histone as substrate after 1 hr in presence of biotinylated NAD+ by ELISA
[8] = system: MDA-MB-468; assay: Induction of apoptosis in human MDA-MB-468 cells assessed as viable cells at 1 uM measured after 72 hrs in presence of PARP inhibitor olaparib by Annexin V-FITC/propidium iodide staining based flow cytometry (reference value: 95.2%); type: functional; conditions: MDA-MB-468, 72 h, read-out: Activity
[9] = system: MDA-MB-468; assay: Induction of apoptosis in human MDA-MB-468 cells assessed as early apoptotic cells at 1 uM measured after 72 hrs in presence of PARP inhibitor olaparib by Annexin V-FITC/propidium iodide staining based flow cytometry (reference value: 3.88%); type: functional
[10] = system: MDA-MB-468; assay: Induction of apoptosis in human MDA-MB-468 cells assessed as late apoptotic cells at 1 uM measured after 72 hrs in presence of PARP inhibitor olaparib by Annexin V-FITC/propidium iodide staining based flow cytometry (reference value: 0.78%); type: functional
[11] = system: MDA-MB-468; assay: Antitumor activity against human MDA-MB-468 cells xenografted in BALB/c mouse assessed as tumor growth inhibition at 27.5 mg/kg, ip administered every 2 days for 34 days and measured at 2 days interval during compound dosing relative to control; type: functional; conditions: MDA-MB-468, ip, read-out: TGI
[12] = system: MDA-MB-468; assay: Antitumor activity against human MDA-MB-468 cells xenografted in BALB/c mouse assessed as tumor growth inhibition at 27.5 mg/kg, ip administered every 2 days for 34 days and measured at 2 days interval during compound dosing in presence of PARP inhibitor olaparib relative to control; type: functional; conditions: MDA-MB-468, ip, read-out: TGI
[13] = Toxicity in BALB/c mouse xenografted with human MDA-MB-468 cells assessed as mortality at 27.5 mg/kg, ip administered every 2 days for 34 days; type: organism-based; conditions: in vivo
Outline: (§1)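 Nude mice bearing subcutaneous right-flank MDA-MB-468 tumours (2 × 10^6 exponential-phase cells implanted). Randomised at about 100 mm³ tumour volume; 6 mice per group. Dosed ip every 2 days for 34 days. Vehicle controls received PBS with 5% DMSO. Body weight and tumour size recorded every 2 days; tumour volume calculated as ab²/2 from caliper diameters.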

[14] = Toxicity in BALB/c mouse xenografted with human MDA-MB-468 cells assessed as mortality at 50 mg/kg, ip administered every 2 days for 34 days in presence of PARP inhibitor olaparib; type: organism-based; conditions: in vivo; outline: as §1
[15] = system: HCC1937; assay: cells; conditions: Homo sapiens, HCC1937, 168 h, read-out: pIC50 (converted)
[16] = system: MDA-MB-231; assay: cells; conditions: Homo sapiens, MDA-MB-231, 168 h, read-out: pIC50 (converted)
[17] = system: BXPC-3; assay: cells; conditions: Homo sapiens, BXPC-3, 168 h, read-out: pIC50 (converted)

Chain of Phosphatidylinositol 4,5-bisphosphate 3-kinase catalytic subunit alpha isoform (P42336 whole entry, canonical isoform): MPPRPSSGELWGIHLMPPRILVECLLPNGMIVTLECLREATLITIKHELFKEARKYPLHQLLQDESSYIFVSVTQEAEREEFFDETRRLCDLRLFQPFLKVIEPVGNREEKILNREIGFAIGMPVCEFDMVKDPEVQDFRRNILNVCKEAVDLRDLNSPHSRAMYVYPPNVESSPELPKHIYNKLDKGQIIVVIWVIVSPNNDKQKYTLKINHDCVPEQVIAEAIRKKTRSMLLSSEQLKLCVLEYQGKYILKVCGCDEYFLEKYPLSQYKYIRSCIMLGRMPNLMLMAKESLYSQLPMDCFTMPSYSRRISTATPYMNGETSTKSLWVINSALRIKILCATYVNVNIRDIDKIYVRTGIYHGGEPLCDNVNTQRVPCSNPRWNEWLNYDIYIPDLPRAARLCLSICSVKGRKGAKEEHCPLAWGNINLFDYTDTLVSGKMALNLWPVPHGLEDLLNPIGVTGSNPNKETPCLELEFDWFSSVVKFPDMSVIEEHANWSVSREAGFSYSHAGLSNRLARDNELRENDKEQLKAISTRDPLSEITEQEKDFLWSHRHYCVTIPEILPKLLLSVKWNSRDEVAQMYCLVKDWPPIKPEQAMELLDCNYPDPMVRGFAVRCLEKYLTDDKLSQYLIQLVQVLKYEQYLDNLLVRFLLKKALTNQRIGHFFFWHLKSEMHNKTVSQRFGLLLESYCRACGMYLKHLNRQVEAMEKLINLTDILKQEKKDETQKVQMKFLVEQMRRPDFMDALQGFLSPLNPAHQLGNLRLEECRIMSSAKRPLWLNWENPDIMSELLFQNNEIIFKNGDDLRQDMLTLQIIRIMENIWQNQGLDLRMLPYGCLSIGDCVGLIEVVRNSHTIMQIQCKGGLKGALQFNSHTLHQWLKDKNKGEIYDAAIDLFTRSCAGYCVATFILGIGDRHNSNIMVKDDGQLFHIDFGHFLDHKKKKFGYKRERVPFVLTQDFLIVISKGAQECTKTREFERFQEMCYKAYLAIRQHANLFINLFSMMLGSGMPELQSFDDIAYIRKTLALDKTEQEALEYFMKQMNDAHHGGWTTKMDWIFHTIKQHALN
Chain of Poly [ADP-ribose] polymerase 1 (P09874 whole entry, canonical isoform): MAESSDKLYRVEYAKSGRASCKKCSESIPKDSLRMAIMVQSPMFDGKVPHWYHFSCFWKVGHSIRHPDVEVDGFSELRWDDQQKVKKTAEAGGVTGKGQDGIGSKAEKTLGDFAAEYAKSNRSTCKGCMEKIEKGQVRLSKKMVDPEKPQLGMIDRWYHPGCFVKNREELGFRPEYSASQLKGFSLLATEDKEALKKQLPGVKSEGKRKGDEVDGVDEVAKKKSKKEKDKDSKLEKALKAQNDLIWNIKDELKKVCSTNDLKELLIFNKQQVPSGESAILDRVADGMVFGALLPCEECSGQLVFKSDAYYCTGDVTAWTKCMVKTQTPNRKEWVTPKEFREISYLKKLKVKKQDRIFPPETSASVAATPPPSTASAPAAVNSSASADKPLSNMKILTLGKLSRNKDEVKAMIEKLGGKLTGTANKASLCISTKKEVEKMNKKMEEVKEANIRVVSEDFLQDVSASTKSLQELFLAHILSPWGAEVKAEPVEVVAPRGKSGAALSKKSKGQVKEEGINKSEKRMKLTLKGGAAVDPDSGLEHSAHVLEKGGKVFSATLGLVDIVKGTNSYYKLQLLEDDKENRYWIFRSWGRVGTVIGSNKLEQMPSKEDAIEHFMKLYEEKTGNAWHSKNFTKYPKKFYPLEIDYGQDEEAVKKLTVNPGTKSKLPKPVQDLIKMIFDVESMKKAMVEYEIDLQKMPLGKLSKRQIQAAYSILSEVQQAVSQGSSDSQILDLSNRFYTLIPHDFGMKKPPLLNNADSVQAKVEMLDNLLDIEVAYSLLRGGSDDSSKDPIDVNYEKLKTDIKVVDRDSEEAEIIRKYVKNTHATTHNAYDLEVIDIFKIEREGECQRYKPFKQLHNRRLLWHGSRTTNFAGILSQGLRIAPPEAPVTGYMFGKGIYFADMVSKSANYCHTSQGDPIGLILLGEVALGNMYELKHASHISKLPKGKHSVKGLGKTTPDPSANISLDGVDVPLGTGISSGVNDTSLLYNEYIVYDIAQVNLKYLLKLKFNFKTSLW
Chain of Poly [ADP-ribose] polymerase 2 (Q9UGN5 whole entry): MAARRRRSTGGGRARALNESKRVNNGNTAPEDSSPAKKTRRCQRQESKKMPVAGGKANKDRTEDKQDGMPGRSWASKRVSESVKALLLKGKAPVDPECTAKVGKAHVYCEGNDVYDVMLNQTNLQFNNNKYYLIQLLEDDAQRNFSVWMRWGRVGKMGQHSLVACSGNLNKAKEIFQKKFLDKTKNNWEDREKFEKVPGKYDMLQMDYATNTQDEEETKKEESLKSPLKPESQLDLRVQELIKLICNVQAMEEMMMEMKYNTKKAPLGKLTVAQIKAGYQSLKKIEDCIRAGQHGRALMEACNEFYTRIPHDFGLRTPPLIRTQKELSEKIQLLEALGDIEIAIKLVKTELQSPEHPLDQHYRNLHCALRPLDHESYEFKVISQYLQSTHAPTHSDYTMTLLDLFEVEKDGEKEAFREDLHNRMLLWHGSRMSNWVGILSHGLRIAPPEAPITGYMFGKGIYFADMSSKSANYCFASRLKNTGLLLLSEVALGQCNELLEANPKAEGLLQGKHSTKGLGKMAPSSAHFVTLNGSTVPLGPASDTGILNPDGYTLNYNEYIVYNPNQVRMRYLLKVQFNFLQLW

For `Nc1cc(C(F)(F)F)c(-c2nc3c(c(N4CCOCC4)n2)CCN(C(=O)c2cc(Cc4n[nH]c(=O)c5ccccc45)ccc2F)C3)cn1`, the IC50 [1] was 6.03 nM, the IC50 [2] was 5.62 nM and the Activity [3] was “Active”. The inhibition [4] was “Active”, the Activity [5] was “Active” and the inhibition [6] was “Active”. It also gave an IC50 [7] of 3.63 nM.

Work on `Nc1cc(C(F)(F)F)c(-c2cc(N3CCOCC3)nc(N3CCOCC3)n2)cn1` [BUPARLISIB] yielded a viability at 1 µM [8] of 81.5%, an Activity [9] of 9.21% and an Activity [10] of 7.84%. For the same compound, the inhibition in vivo at 27.5 mg/kg [11] was 33.4%, the inhibition in vivo at 27.5 mg/kg [12] was 48.4% and the Activity [13] was “Non-Toxic”. For the same compound, the Activity [14] was “Non-Toxic”, the IC50 [15] was 1700 nM and the IC50 [16] was 1580 nM. For the same compound, the IC50 [17] was 2450 nM.
